Test results as given in the EternaBench riboswitch data.

System: MS2 coat protein
Assay: apparent Kd, MS2 coat protein; higher = weaker binding; RNA-MaP array; FMN 200 µM where present
Summary of the method: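 In 100 mM Tris-HCl pH 7.5, 80 mM KCl, 4 mM MgCl2, BSA, DTT, yeast tRNA and Tween-20, SNAP-549-labelled MS2 coat protein was titrated from 0.7 or 1.5 nM, doubling to 3 µM, over designs transcribed by stalled E. coli RNA polymerase on Illumina sequencing-chip clusters. This was done first without ligand, then with ligand held constant. After green signal was normalised to red-channel RNA signal and control-cluster median Fmax, the apparent Kd was taken as the median of filtered per-cluster binding-curve fits.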

[1] = designed as: OFF switch for flavin mononucleotide, no ligand
[2] = ligand present: flavin mononucleotide, designed as: OFF switch for flavin mononucleotide
[3] = designed as: ON switch for flavin mononucleotide, no ligand
[4] = ligand present: flavin mononucleotide, designed as: ON switch for flavin mononucleotide

## AUUAGCUGAGGAUAUGCAGCUUUGUUCGUCGAGUGAAAAGAACAUGAGGAUCACCCAUGUAGAAGGCAGUUGAC
[1]
  apparent Kd: 17.4 nM
[2]
  apparent Kd: 18.1 nM

## CUAGAAAGGACAGGAUAUCGGGAUCGAACACCCGACAUGAGGAUCACCCAUGUCGCAAAUGAUAGCGAGAAGGGUCGGACACAA
[3]
  apparent Kd: 57 nM
[4]
  apparent Kd: 18.6 nM

## GCAGCACAGUUUUACAUGAGGAUCACCCAUGUCUAUUGAGAUGAGGAUAUGCAUCGAAUGAAGUUGCAGAAGGCAUUGUGCUGC
[3]
  apparent Kd: 11.2 nM
[4]
  apparent Kd: 6.46 nM

## UCGCGGGAGCAGAAGGGAUAGGCCUAUUGUCGUGAGGUCUACACUUAACAUGAGGAUCACCCAUGUCAGGAUAUGCCCACGCGA
[1]
  apparent Kd: 4.68 nM
[2]
  apparent Kd: 4.64 nM

## UCAUGCAUAGCGAUAUGAUCGAGAGAUCAUGUCGCUAAAUUUAGAAGGACAUGAGGAUCACCCAUGUAGGAUAUGGGAGCAUGG
[3]
  apparent Kd: 292 nM
[4]
  apparent Kd: 31.9 nM

## GGGUACAUCGGAGGAUAUCAUGUAAAUACAUGAGGAUCACCCAUGUCGAUGGAGACAUCGGAGAUUGAGAAGGCUGAUGUACCG
[3]
  apparent Kd: 188 nM
[4]
  apparent Kd: 9.18 nM

## CACUCGUGUCUAGGAUAUGAGUGACAAGCGCGAGAUUUUCUCGCUGCUAGCUCAGAAGGAGACAUGAGGAUCACCCAUGUAAGG
[1]
  apparent Kd: 144 nM
[2]
  apparent Kd: 25.4 nM

## GGAAAACAUGAGGAUCACCCAUGUGAGGAUAUCGAUGUCCAAAGAAAAGUGCGGGACUCGAGAAGGCACUUGGA
[1]
  apparent Kd: 52.9 nM
[2]
  apparent Kd: 33.7 nM

## GGUACUCAAAGAGUACGGAGUCGAACAUGAGGAUCACCCAUGUAGGAUAUGCAAAGCUAGAAGUAGCAGAAGGACAUGUGCAGC
[1]
  apparent Kd: 15 nM
[2]
  apparent Kd: 17.1 nM

## UAUUUAUAAUAUUUUAACAUGAGGAUCACCCAUGUCGCUAGACAGGAUAUAUUUUAUUUGUUUAAGUAGAAGGGUCAUAGAUUU
[3]
  apparent Kd: 175 nM
[4]
  apparent Kd: 145 nM

## ACACAUGAGGAUCACCCAUGUAGCUGGCGUCUGCACCAGCCACAGGAUAUACGGCAACACAAACCGUAGAAGGGUGAUAAACAC
[3]
  apparent Kd: 56.3 nM
[4]
  apparent Kd: 27.3 nM

## UUUUCCAGAGGAUAUGCGAAUAAAUAAAACUUUUUUUUUUAACAUGAGGAUCACCCAUGUAGAAGGCUGAUUUU
[1]
  apparent Kd: 47.9 nM
[2]
  apparent Kd: 48.5 nM

## UACGGACAUGAGGAUCACCCAUGUGAGGAUAUCGGUACCGAUAGCAUAAUCUACUCGGCGAGAAGGCACAGCGU
[1]
  apparent Kd: 30.7 nM
[2]
  apparent Kd: 40.1 nM

## AUGCUUUAUGUAGGAUAUACAUACGGUACGUAUGUAGAAGGACAUGAGGAUCACCCAUGUAAAUUAUUAUUAAAUAUCAUACAU
[1]
  apparent Kd: 8.56 nM
[2]
  apparent Kd: 12.3 nM

## AACAGUACAGGAUAUACAUGAGGAUCACCCAUGUGAAGAUUAAGUGGUGUACCACUAAGUAGAAGGGUACUGGA
[1]
  apparent Kd: 28.8 nM
[2]
  apparent Kd: 126 nM

## AGCGGCGCGGGCCACCGCAGAACCAGAAGGACAUGAGGAUCACCCAUGUAACAGAACAGGGCGGUGUAGGAUAUGGCAGGCUCG
[1]
  apparent Kd: 25.1 nM
[2]
  apparent Kd: 46.2 nM

## GGGUACAUCGGAGGAUAUCUUGUAAAUACAUGAGGAUCACCCAUGUCGAUGGAGACAUCGGAGAUUGAGAAGGCCGAUGUACCG
[3]
  apparent Kd: 8.03 nM
[4]
  apparent Kd: 5.36 nM

## AAUGAAACUUAGAAGGCCUACAUGAGGAUCACCCAUGUGGCUUUAAGUGUAGGAGGAUAUGAGGAUGCGGGUAGGAACCCACGC
[1]
  apparent Kd: 6.37 nM
[2]
  apparent Kd: 14.8 nM

## AAGGAGUUAGGAUAUGCUGCUCGUCACUUGCGUGAUGAGUAGCAGAAGGAACAUGAGGAUCACCCAUGUAAAGA
[1]
  apparent Kd: 30.2 nM
[2]
  apparent Kd: 24.2 nM

## UUGCGGUCAGGAUAUGCAUGGCGGGACUUGCGUCGUGGCGUGGAGAAGGGACAUGAGGAUCACCCAUGUGGAGA
[1]
  apparent Kd: 88.2 nM
[2]
  apparent Kd: 65.7 nM

## GGCGAACGGGCUAACAUGAGGAUCACCCAUGUGGACUCAUGGUAGGAUAUGCUGUACAAAGUACAGCAGAAGGGCCGGUGAGCC
[3]
  apparent Kd: 142 nM
[4]
  apparent Kd: 445 nM

## UAGAGCGCUUGAGGAUAUCGUUUUGUGAUGGUACUCAUGCCUGUUACAUGAGGAUCACCCAUGUACGAGAAGGCAGGCCGUUAG
[1]
  apparent Kd: 58.1 nM
[2]
  apparent Kd: 30.5 nM

## AGGUGACAUGAGGAUCACCCAUGUGAGGAUAUCUGGAUACUCUUUAUUUUAGAUAUCCAGAGAAGGCACACCCU
[1]
  apparent Kd: 263 nM
[2]
  apparent Kd: 502 nM

## AAGUCGUUAGGAUAUACAUGGAUAUACAUUUAUGUAGAACUACAUGAGGAUCACCCAUGUAGAAGGAACGAAUA
[1]
  apparent Kd: 38.2 nM
[2]
  apparent Kd: 54 nM

## ACGGAACAUGAGGAUCACCCAUGUAUCUGAGAUAUGGUCUCACAGGAUAUUCAGAGUUGCCAAUCGGAGAAGGGUGACACCAGA
[3]
  apparent Kd: 78.5 nM
[4]
  apparent Kd: 43.5 nM

## UAAGUACAGAAGUACUCCGGGUCCAGAAGGGACAUGAGGAUCACCCAUGUACCGUUGAUUGCUUGUCAGGAUAUGGACCCGGCC
[1]
  apparent Kd: 6.83 nM
[2]
  apparent Kd: 25.7 nM

## CCAUGACAAAGUCAUGGAUAACGAACAUGAGGAUCACCCAUGUAGGAUAUGCUACUCAAAGAGUAGCAGAAGGACAUGUGUCUU
[1]
  apparent Kd: 32.7 nM
[2]
  apparent Kd: 165 nM

## UGCAGGCGAGGAUAUGCUCGGGUUGCUUGUCGAGAGGAUGCACAUGAGGAUCACCCAUGUAGAAGGUGUCUAUG
[1]
  apparent Kd: 47.5 nM
[2]
  apparent Kd: 56.2 nM

## CUUCUGUGAGGAUAUGUUAGCUCCCGGCAUGUCGCUGGGAGACAGAAGGCACAUGAGGAUCACCCAUGUGGGCG
[1]
  apparent Kd: 34 nM
[2]
  apparent Kd: 161 nM

## UUAUGUCGCGUAGGAUAUCAUUAGAUUUGUAAUUUAAUUGUAAUUUCGAUAUGAGAAGGACGUACACAUGAGGAUCACCCAUGU
[1]
  apparent Kd: 16.4 nM
[2]
  apparent Kd: 14.2 nM

## UGACCCAUGACAUGAGAUGACAUGAGGAUCACCCAUGUUUACAAGGAUAUGUUGAUGAAACAUCAACAGAAGGUGUAAUGGGAU
[1]
  apparent Kd: 53.7 nM
[2]
  apparent Kd: 385 nM

## ACAUACAUUCGAGGAUAUCGGUGAUUAAUUUUACGAGAAGGCGAUAAAAGAUAUAAAAUUUUAGACAUGAGGAUCACCCAUGUA
[3]
  apparent Kd: 28.6 nM
[4]
  apparent Kd: 27.1 nM

## UUGAAGAACUAAGGAUAUUGAAUACAUAUGUUUAACAUGAGGAUCACCCAUGUGGGUUGCGGUAUCGAGAAGGUAGAUUACUAG
[3]
  apparent Kd: 115 nM
[4]
  apparent Kd: 104 nM

## UGGUACAUCGGAGGAUAUCAUGUAAAUACAUGAGGAUCACCCAUGUCGUACGAGAGUACGGAGAUUGAGAAGGCCGAUGUACCU
[3]
  apparent Kd: 25.7 nM
[4]
  apparent Kd: 15 nM

## CAGCCCUGAGGAUAUCCCUCCUUGUACAUGAGGAUCACCCAUGUUCUCCUCUGGGCCUUGGGAGAAGGCAGAUCUC
[1]
  apparent Kd: 56.9 nM
[2]
  apparent Kd: 49.5 nM

## AGCUACGUUUCGUAGCAGCUAGGUGAGGAUAUCCUUUACAUGAGGAUCACCCAUGUUUAGCCAUGGGAGAAGGCGCCUAGAAAG
[3]
  apparent Kd: 1090 nM
[4]
  apparent Kd: 113 nM

## UGAUCGAAAGAUCAUAGAUUCUGCUAGGAUAUGCAGAAGUUGCGAUUUACAUGAGGAUCACCCAUGUAGAAGGAGUAGAGUCUA
[1]
  apparent Kd: 7.16 nM
[2]
  apparent Kd: 7.16 nM

## GUACAUGAGGAUCACCCAUGUAAAUGGGUAAAUAUAGAACGUAGAAGGAUGUAUUUACACAUGACAUAGGAUAUACUAUAUAGU
[1]
  apparent Kd: 93.8 nM
[2]
  apparent Kd: 73.9 nM

## GGUCCACAUGAGGAUCACCCAUGUUAGGAUAUCUCCCGCCUCCUCACUAGAGGCGGACAGAGAAGGAACAUCAA
[1]
  apparent Kd: 26 nM
[2]
  apparent Kd: 78 nM

## GUGUCCUUAGGAUAUGUUGAGUUAUACAUGAGGAUCACCCAUGUUCCUCGGUAUUGGUCCAUAGAAGGAAGGUUGC
[1]
  apparent Kd: 346 nM
[2]
  apparent Kd: 337 nM

## CUCAUGUCAGGAUAUUAAGUCCGUAGCCUAUGGCUGCAACAUGAGAAGGGACAUGAGGAUCACCCAUGUCGGGA
[1]
  apparent Kd: 47.5 nM
[2]
  apparent Kd: 76.8 nM

## CACUGUCAUGCAGGAUAUGCAUUGGAUUACAAUGCAGAAGGGCGAUUACAUGAGGAUCACCCAUGUGUAGACAGUGAAGAAGAG
[3]
  apparent Kd: 165 nM
[4]
  apparent Kd: 12.7 nM
